The subject of data set [1] is Sapajus apella. Description: Iron clearing efficiency in bile duct cannulated Cebus apella assessed as clearance of iron in urine at 75 umol/kg, po […] relative to control. The format is functional.
Data set [2] concerns Sapajus apella. Description: Iron clearing efficiency in bile duct cannulated Cebus apella assessed as clearance of iron in bile at 75 umol/kg, po measured at 3 hrs intervals for up to 48 hrs relative to control. Type of data set: functional.
Data set [3] relates to Rattus norvegicus. Description: Iron clearing efficiency in bile duct cannulated Sprague-Dawley rat assessed as clearance of iron in bile at 300 umol/kg, po measured at 3 hrs intervals for up to 48 hrs relative to control. Type of data set: functional. Put shortly:
(§1)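 Non-iron-overloaded male Sprague-Dawley rats (400–450 g) with cannulated bile ducts received 300 µmol/kg po or sc. […] Bile was sampled every 3 h for up to 48 h and urine at 24 h intervals. ICE = (treated minus control iron excretion) / theoretical output (2:1 ligand:Fe) × 100 over 48 h. Mean ± SEM.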

In data set [4] the test system is Rattus norvegicus. Description: Iron clearing efficiency in bile duct cannulated Sprague-Dawley rat assessed as clearance of iron in urine at 300 umol/kg, po measured at 3 hrs intervals for up to 48 hrs relative to control. The format is functional.
Data set [5] deals with Rattus norvegicus. Description: Drug metabolism in Sprague-Dawley rat heart assessed as (S)-4'-(HO)-DADFT-PEAA level at 300 umol/kg, sc up to 8 hrs by HPLC analysis. The note with it: in vivo. Type of data set: ADME, organism-based. The method in brief: (§2)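 Male Sprague-Dawley rats (250–350 g) got a single sc dose of the monosodium salt at 300 µmol/kg, n=3 per time point. They were killed with CO2 at 0.5, 1, 2, 4 and 8 h. Citrated cardiac-puncture blood was spun to plasma, and liver, kidney, heart and pancreas were frozen. Tissue was homogenized 1:1 in water, given a methanol rinse, held 30 min at −20 °C, centrifuged and filtered. Read-out was reversed-phase HPLC, UV 310 nm.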

For data set [6], the system named is Rattus norvegicus. Description: Drug metabolism in Sprague-Dawley rat kidney assessed as (S)-4'-(HO)-DADFT-PEAA level at 300 umol/kg, sc up to 8 hrs by HPLC analysis. Type of data set: ADME, organism-based. The note with it: in vivo. The method in brief:
as §2

The subject of data set [7] is Rattus norvegicus. Description: Drug metabolism in Sprague-Dawley rat pancreas assessed as (S)-4'-(HO)-DADFT-PEAA level at 300 umol/kg, sc up to 8 hrs by HPLC analysis. The format is ADME, organism-based. The note with it: in vivo. Put shortly: as §2
For data set [8], the system named is Rattus norvegicus. Description: Drug metabolism in Sprague-Dawley rat plasma assessed as (S)-4'-(HO)-DADFT-PEAA level at 300 umol/kg, sc after 8 hrs by HPLC analysis. The note with it: in vivo. Type of data set: ADME, organism-based. Put shortly: as §2
Data set [9] relates to Sapajus apella. Description: Iron clearing efficiency in bile duct cannulated Cebus apella assessed as clearance of iron in urine at 150 umol/kg, sc measured at 3 hrs intervals for up to 48 hrs relative to control. The format is functional.
Data set [10] relates to Rattus norvegicus. Description: Iron clearing efficiency in bile duct cannulated Sprague-Dawley rat assessed as clearance of iron at 150 umol/kg, sc measured at 3 hrs intervals for up to 48 hrs relative to control.
Data set [11] concerns Rattus norvegicus. Description: Iron clearing efficiency in bile duct cannulated Sprague-Dawley rat assessed as clearance of iron in urine at 150 umol/kg, sc measured at 3 hrs intervals for up to 48 hrs relative to control. The format is functional.
In data set [12] the test system is Sapajus apella. Description: Iron clearing efficiency in bile duct cannulated Cebus apella assessed as clearance of iron in feces at 150 umol/kg, sc measured at 3 hrs intervals for up to 48 hrs relative to control. The format is functional.
Data set [13] concerns Sapajus apella. Description: Iron clearing efficiency in bile duct cannulated Cebus apella assessed as clearance of iron in urine at 150 umol/kg, po measured at 3 hrs intervals for up to 48 hrs relative to control. The format is functional.
Data set [14] has as its system Sapajus apella. Description: Iron clearing efficiency in bile duct cannulated Cebus apella assessed as clearance of iron at 150 umol/kg, po measured at 3 hrs intervals for up to 48 hrs relative to control. Type of data set: functional.
Data set [15] relates to Sapajus apella. Description: Iron clearing efficiency in bile duct cannulated Cebus apella assessed as clearance of iron in feces at 150 umol/kg, po measured at 3 hrs intervals for up to 48 hrs relative to control. The format is functional.
Data set [16] relates to Sapajus apella. Description: Iron clearing efficiency in bile duct cannulated Cebus apella assessed as clearance of iron in urine at 75 umol/kg, sc […] relative to control. Type of data set: functional.
Data set [17] is filed under the species Rattus norvegicus. Description: Iron clearing efficiency in bile duct cannulated Sprague-Dawley rat assessed as […] for up to 48 hrs relative to control. The format is functional, Urine.
Data set [18] deals with Sapajus apella. Description: Iron clearing efficiency in bile duct cannulated Cebus apella assessed as clearance of iron in bile at 75 umol/kg, sc measured at 3 hrs intervals for up to 48 hrs relative to control. Type of data set: functional.
The test system of data set [19] is Rattus norvegicus. Description: Iron clearing efficiency in bile duct cannulated Sprague-Dawley rat assessed as clearance of iron in bile at 300 umol/kg, sc measured at 3 hrs intervals for up to 48 hrs relative to control. The format is functional. The method in brief: as §1
Data set [20] has as its system Rattus norvegicus. Description: Drug metabolism in Sprague-Dawley rat liver assessed as (S)-4'-(HO)-DADFT-PEAA level at 300 umol/kg, sc up to 8 hrs by HPLC analysis. Type of data set: ADME, organism-based. The note with it: in vivo. Put shortly: as §2
Data set [21] can be described thus: Drug metabolism in Sprague-Dawley rat plasma assessed as parent compound level at 300 umol/kg, sc after 0.5 hrs by HPLC analysis. The note with it: read-out: Stability. The format is ADME, organism-based. Put shortly: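 Rats (male Sprague-Dawley, 250–350 g) were dosed sc once with the monosodium salt, 300 µmol/kg, three animals per time point up to 8 h. Plasma came from citrated cardiac blood; liver was frozen after CO2 euthanasia. Parent and metabolites were quantified by HPLC with UV at 310 nm against linear calibration curves (detection limit 0.25 µM, linear 1–1000 µM). Data are means.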

The subject of data set [22] is Rattus norvegicus. Description: Drug metabolism in Sprague-Dawley rat heart assessed as (S)-4'-(HO)-DADFT-PEA level at 300 umol/kg, sc up to 8 hrs by HPLC analysis. Type of data set: ADME, organism-based. The note with it: in vivo. Put shortly: as §2
Data set [23] relates to Rattus norvegicus. Description: Drug metabolism in Sprague-Dawley rat liver assessed as (S)-4'-(HO)-DADFT level at 300 umol/kg, sc after 8 hrs. Type of data set: ADME, organism-based. The note with it: in vivo.
For data set [24], the system named is Rattus norvegicus. Description: Drug metabolism in Sprague-Dawley rat liver assessed as (S)-4'-(HO)-DADFT-PEA level at 300 umol/kg, sc up to 8 hrs by HPLC analysis. The format is ADME, organism-based. The note with it: in vivo. Put shortly:
as §2

Data set [25] deals with Rattus norvegicus. Description: Drug metabolism in Sprague-Dawley rat kidney assessed as (S)-4'-(HO)-DADFT-PEA level at 300 umol/kg, sc up to 8 hrs by HPLC analysis. The format is ADME, organism-based. The note with it: in vivo. The method in brief:
as §2

In data set [26] the test system is Sapajus apella. Description: Iron clearing efficiency in […] Cebus apella assessed as clearance of iron in feces at 75 umol/kg, po […] relative to control. The format is functional. Put shortly:
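Cebus apella monkeys (3.5–6.5 kg) were iron-overloaded with intravenous iron dextran to about 500 mg Fe/kg, reaching serum transferrin saturation of 70–80%. At least 60 days elapsed before use. Chelator was given at 75 µmol/kg po or sc, with the same animals dosed by both routes. Feces and urine were collected at 24 h intervals from 4 days before to 5 days after dosing, and iron was measured by flame absorption spectroscopy. ICE = 2-day post-drug output minus 4-day mean baseline, divided by theoretical output (2:1 ligand:Fe), as %. Mean ± SEM.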

The test system of data set [27] is Rattus norvegicus. Description: Drug metabolism in Sprague-Dawley rat plasma assessed as (S)-4'-(HO)-DADFT-PEA level at 300 umol/kg, sc up to 8 hrs by HPLC analysis. The note with it: in vivo. Type of data set: ADME, organism-based. Put shortly: as §2
The subject of data set [28] is Rattus norvegicus. Description: Drug metabolism in Sprague-Dawley rat plasma assessed as (S)-4'-(HO)-DADFT-PEAA level at 300 umol/kg, sc up to 8 hrs by HPLC analysis. Type of data set: ADME, organism-based. The note with it: in vivo. Put shortly: as §2
Data set [29] relates to Rattus norvegicus. Description: Drug metabolism in Sprague-Dawley rat pancreas assessed as (S)-4'-(HO)-DADFT-PEA level at 300 umol/kg, sc up to 8 hrs by HPLC analysis. Type of data set: ADME, organism-based. The note with it: in vivo. Put shortly:
as §2

For data set [30], the system named is Rattus norvegicus. Description: Iron clearing efficiency in bile duct cannulated Sprague-Dawley rat assessed as clearance of iron at 300 umol/kg, po measured at 3 hrs intervals for up to 48 hrs relative to control. The format is functional. Put shortly: as §1
The nature of data set [31]: Performance ratio, ratio of iron clearing efficiency in […] at 75 umol/kg, po to iron clearing efficiency in bile duct cannulated Sprague-Dawley rat at 300 umol/kg, po. Type of data set: functional. The method in brief: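 Performance ratio = mean ICE in iron-overloaded Cebus apella (75 µmol/kg) divided by mean ICE in bile duct-cannulated rats (300 µmol/kg), by the same route.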

SMILES strings stand for the structures.

As to `C[C@]1(C(=O)O)CSC(c2ccc(OCCCCCC(=O)O)cc2O)=N1`, the Activity in data set [1] stood at 18%; in data set [2] it was 82%; in data set [3] it was 94%; in data set [4], 6%.

Consider `C[C@]1(C(=O)O)CSC(c2ccc(OCC(=O)O)cc2O)=N1`, for which the Activity in [1] stood at 40%; in data set [2], 60%; in data set [3], 89%; in data set [4], 11%.

`C[C@]1(C(=O)O)CSC(c2ccc(OCCOCCO)cc2O)=N1`: the Activity in [1] came out at 46%; in data set [2], 54%; in data set [3], 98%; in [4], 2%. In addition, the Drug metabolism result in [5] is “metabolite_detected”; in data set [6], “metabolite_detected”; in data set [7] it was “metabolite_detected”; in [8], “metabolite_notdetected”.

On to `COCCCCCCOc1ccc(C2=N[C@@](C)(C(=O)O)CS2)c(O)c1`, for which the figures for the Activity in data set [3] and in data set [4] were 99% and 1%, respectively.

For `CC(=O)N(O)CCCCCNC(=O)CCC(=O)N(O)CCCCCNC(=O)CCC(=O)N(O)CCCCCN` [DEFEROXAMINE], the Activity is listed as 55% in [9], 74% in [10], 26% in [11] and 45% in data set [12].

Turning to `COCCOCCOCCOc1cccc(C2=N[C@@](C)(C(=O)O)CS2)c1O` [DEFERITAZOLE], the Activity in data set [13] is given as 5%; in data set [14], 23%; in [15] it was 95%.

As for `C[C@]1(C(=O)O)CSC(c2ccc(OCCCC(=O)O)cc2O)=N1`, the Activity turned out to be 3% in [1], 97% in data set [2], 89% in data set [3] and 11% in data set [4].

Turning to `C[C@]1(C(=O)[O-])CSC(c2ccc(OCCOCC(=O)O)cc2O)=N1.[Na+]`, the Activity is recorded as 16% in [16], 1% in [17], 84% in data set [18] and 99% in data set [19].

As to `C[C@]1(C(=O)[O-])CSC(c2ccc(OCC(=O)O)cc2O)=N1.[Na+]`, the Activity in data set [16] was 47%; in [18] it was 53%; in data set [19], 94%.

Take `COCCOCCOc1ccc(C2=N[C@@](C)(C(=O)O)CS2)c(O)c1` [SP-420]: the Drug metabolism result is “metabolite_notdetected” in [20]; “metabolite_notdetected” in [5]; “metabolite_notdetected” in [6]; “metabolite_notdetected” in data set [7]; “metabolite_detected” in data set [22]; “metabolite_notdetected” in data set [23]. Moreover, the Drug metabolism entry in data set [24] was “metabolite_detected”; in data set [25], “metabolite_detected”; in data set [27], “metabolite_detected”; in [28] it was “metabolite_notdetected”; in data set [29] it was “metabolite_detected”. Moreover, the remaining at 0.5 h in data set [21] was 95%. Moreover, the Activity in data set [3] was determined as 97%; in data set [4] it was 3%; in [26], 93%.

Consider `COCCOCCOCCOc1ccc(C2=N[C@@](C)(C(=O)O)CS2)c(O)c1`, for which the Activity in data set [30] turned out to be 5.5%.

On to `C[C@]1(C(=O)[O-])CSC(c2ccc(OCCCCCC(=O)O)cc2O)=N1.[Na+]`, for which the Activity in [16] stood at 31%; in [17] it was 4%; in data set [18], 69%; in data set [19] it was 96%. Further, the Ratio in data set [31] came out at 1.2.

Take `C[C@]1(C(=O)[O-])CSC(c2ccc(OCCCC(=O)O)cc2O)=N1.[Na+]`: the Activity in data set [16] is on record as 22%; in data set [17], 5%; in data set [18], 78%; in data set [19], 95%.

As to `C[C@]1(C(=O)O)CSC(c2ccc(OCCOCC(=O)O)cc2O)=N1`, the Activity turned out to be 49% in data set [1], 51% in data set [2], 100% in data set [3] and 0% in data set [4].

As to `COCCOCCOc1ccc(C2=N[C@@](C)(C(=O)[O-])CS2)c(O)c1.[Na+]`, the Activity in data set [1] was 17%.

`C[C@]1(C(=O)O)CSC(c2cccc(O)c2O)=N1`: the Activity in data set [13] was 17%; in [14], 23.1%; in data set [15], 83%.

With `COc1ccc(C2=N[C@@](C)(C(=O)O)CS2)c(O)c1`, the Activity in data set [30] worked out at 6.6%.

(Values after ChEMBL document CHEMBL3608261, “Metabolically programmed iron chelators” (Bioorg Med Chem, 2015).)
